Assay results taken from ChEMBL document CHEMBL3994579, “Synthesis and antibacterial activity of novel 3-O-descladinosylazithromycin derivatives” (2017).
Converted amounts (≈) assume the structure as drawn.

Key:
Type in all cases: functional
Escherichia coli = assay: Antibacterial activity against penicillin-susceptible Escherichia coli ATCC 25922 by broth microdilution method
In short: (§1)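 MICs were determined in vitro by broth microdilution following the NCCL-recommended method. Azithromycin and clarithromycin were run alongside as reference antibiotics on the same strain panel.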

Staphylococcus aureus [1] = assay: Antibacterial activity against erythromycin-susceptible Staphylococcus aureus ATCC 25923 by broth microdilution method; in short: as §1
Streptococcus pyogenes [2] = assay: Antibacterial activity against erythromycin-resistant Streptococcus pyogenes R1 clinical isolate by broth microdilution method
[3] = tested on: Staphylococcus epidermidis; assay: Antibacterial activity against penicillin-resistant Staphylococcus epidermidis clinical isolate by broth microdilution method
In short: (§2)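 Broth microdilution per NCCL recommendation, read as minimal inhibitory concentration, run alongside azithromycin and clarithromycin references. Strains: S. pneumoniae B1 (erythromycin-resistant, ermB), A22072 (erythromycin-resistant, mefA), AB11 (erythromycin-resistant, erm and mef); S. aureus ATCC29213 ([…]); S. epidermidis clinical isolate (penicillin-resistant, not characterized).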

Bacillus subtilis = assay: Antibacterial activity against erythromycin/penicillin-susceptible Bacillus subtilis ATCC 9372 by broth microdilution method; in short: as §1
Streptococcus pneumoniae [4] = assay: Antibacterial activity against erythromycin-resistant Streptococcus pneumoniae B1 expressing ermB gene by broth microdilution method; in short: as §2
Streptococcus pneumoniae [5] = assay: Antibacterial activity against erythromycin-resistant Streptococcus pneumoniae A22072 expressing mefA gene by broth microdilution method; in short: as §2
Streptococcus pyogenes [6] = assay: Antibacterial activity against erythromycin-susceptible Streptococcus pyogenes clinical isolate by broth microdilution method; in short: as §1
Streptococcus pneumoniae [7] = assay: Antibacterial activity against erythromycin-resistant Streptococcus pneumoniae AB11 expressing ermB/mefA genes by broth microdilution method; in short: as §2
Staphylococcus aureus [8] = assay: Antibacterial activity against […] Staphylococcus aureus ATCC 29213 by broth microdilution method; in short: as §2
Pseudomonas aeruginosa = assay: Antibacterial activity against penicillin-susceptible Pseudomonas aeruginosa ATCC 27853 by broth microdilution method; in short: as §1

Row | SMILES | MIC (Escherichia coli) | MIC (Staphylococcus aureus [1]) | MIC (Streptococcus pyogenes [2]) | MIC [3] | MIC (Bacillus subtilis) | MIC (Streptococcus pneumoniae [4]) | MIC (Streptococcus pneumoniae [5]) | MIC (Streptococcus pyogenes [6]) | MIC (Streptococcus pneumoniae [7]) | MIC (Staphylococcus aureus [8]) | MIC (Pseudomonas aeruginosa)
1 | CC[C@H]1OC(=O)[C@H](C)[C@@H](OC(=O)NCc2ccccc2)[C@H](C)[C@@H](O[C@@H]2O[C@H](C)C[C@H](N(C)C)[C@H]2OC(C)=O)[C@](C)(O)C[C@@H](C)CN(C)[C@H](C)[C@H]2OC(=O)O[C@@]21C | 128 µg/mL (≈ 162 µM) | 64 µg/mL (≈ 80.8 µM) | 128 µg/mL (≈ 162 µM) | 64 µg/mL (≈ 80.8 µM) | 64 µg/mL (≈ 80.8 µM) | 128 µg/mL (≈ 162 µM) | 32 µg/mL (≈ 40.4 µM) | 8 µg/mL (≈ 10.1 µM) | 64 µg/mL (≈ 80.8 µM) | 64 µg/mL (≈ 80.8 µM) | 128 µg/mL (≈ 162 µM)
2 | CC[C@H]1OC(=O)[C@H](C)[C@@H](OC(=O)Nc2cccc(F)c2)[C@H](C)[C@@H](O[C@@H]2O[C@H](C)C[C@H](N(C)C)[C@H]2O)[C@](C)(O)C[C@@H](C)CN(C)[C@H](C)[C@H]2OC(=O)O[C@@]21C | 128 µg/mL (≈ 170 µM) | 32 µg/mL (≈ 42.4 µM) | 128 µg/mL (≈ 170 µM) | 64 µg/mL (≈ 84.9 µM) | 128 µg/mL (≈ 170 µM) | 64 µg/mL (≈ 84.9 µM) | 16 µg/mL (≈ 21.2 µM) | 2 µg/mL (≈ 2.65 µM) | 32 µg/mL (≈ 42.4 µM) | 128 µg/mL (≈ 170 µM) | 128 µg/mL (≈ 170 µM)
3 | CC[C@H]1OC(=O)[C@H](C)[C@@H](O[C@H]2C[C@@](C)(OC)[C@@H](O)[C@H](C)O2)[C@H](C)[C@@H](O[C@@H]2O[C@H](C)C[C@H](N(C)C)[C@H]2O)[C@](C)(OC)C[C@@H](C)C(=O)[C@H](C)[C@@H](O)[C@]1(C)O [CLARITHROMYCIN] | 32 µg/mL (≈ 42.8 µM) | 0.25 µg/mL (≈ 0.334 µM) | 256 µg/mL (≈ 342 µM) | 0.25 µg/mL (≈ 0.334 µM) | 0.25 µg/mL (≈ 0.334 µM) | 256 µg/mL (≈ 342 µM) | 2 µg/mL (≈ 2.67 µM) | 0.03 µg/mL (≈ 0.0401 µM) | 128 µg/mL (≈ 171 µM) | 32 µg/mL (≈ 42.8 µM) | 64 µg/mL (≈ 85.6 µM)
4 | CC[C@H]1OC(=O)[C@H](C)[C@@H](O)[C@H](C)[C@@H](O[C@@H]2O[C@H](C)C[C@H](N(C)C)[C@H]2OC(=O)Nc2ccc(F)cc2)[C@](C)(O)C[C@@H](C)CN(C)[C@H](C)[C@H]2OC(=O)O[C@@]21C | 128 µg/mL (≈ 170 µM) | 16 µg/mL (≈ 21.2 µM) | 64 µg/mL (≈ 84.9 µM) | 64 µg/mL (≈ 84.9 µM) | 64 µg/mL (≈ 84.9 µM) | 64 µg/mL (≈ 84.9 µM) | 4 µg/mL (≈ 5.31 µM) | 1 µg/mL (≈ 1.33 µM) | 8 µg/mL (≈ 10.6 µM) | 128 µg/mL (≈ 170 µM) | 128 µg/mL (≈ 170 µM)
5 | CC[C@H]1OC(=O)[C@H](C)[C@@H](OC(=O)Nc2ccc(C(F)(F)F)cc2)[C@H](C)[C@@H](O[C@@H]2O[C@H](C)C[C@H](N(C)C)[C@H]2O)[C@](C)(O)C[C@@H](C)CN(C)[C@H](C)[C@H]2OC(=O)O[C@@]21C | 128 µg/mL (≈ 159 µM) | 16 µg/mL (≈ 19.9 µM) | 64 µg/mL (≈ 79.6 µM) | 0.25 µg/mL (≈ 0.311 µM) | 32 µg/mL (≈ 39.8 µM) | 32 µg/mL (≈ 39.8 µM) | 4 µg/mL (≈ 4.98 µM) | 1 µg/mL (≈ 1.24 µM) | 4 µg/mL (≈ 4.98 µM) | 128 µg/mL (≈ 159 µM) | 128 µg/mL (≈ 159 µM)
6 | CC[C@H]1OC(=O)[C@H](C)[C@@H](OC(=O)Nc2ccccc2C)[C@H](C)[C@@H](O[C@@H]2O[C@H](C)C[C@H](N(C)C)[C@H]2OC(C)=O)[C@](C)(O)C[C@@H](C)CN(C)[C@H](C)[C@H]2OC(=O)O[C@@]21C | 64 µg/mL (≈ 80.8 µM) | 16 µg/mL (≈ 20.2 µM) | 256 µg/mL (≈ 323 µM) | 128 µg/mL (≈ 162 µM) | 8 µg/mL (≈ 10.1 µM) | 256 µg/mL (≈ 323 µM) | 8 µg/mL (≈ 10.1 µM) | 1 µg/mL (≈ 1.26 µM) | 16 µg/mL (≈ 20.2 µM) | 64 µg/mL (≈ 80.8 µM) | 64 µg/mL (≈ 80.8 µM)
7 | CC[C@H]1OC(=O)[C@H](C)[C@@H](O)[C@H](C)[C@@H](O[C@@H]2O[C@H](C)C[C@H](N(C)C)[C@H]2OC(=O)Nc2cccc(F)c2)[C@](C)(O)C[C@@H](C)CN(C)[C@H](C)[C@H]2OC(=O)O[C@@]21C | 128 µg/mL (≈ 170 µM) | 32 µg/mL (≈ 42.4 µM) | 128 µg/mL (≈ 170 µM) | 64 µg/mL (≈ 84.9 µM) | 128 µg/mL (≈ 170 µM) | 256 µg/mL (≈ 340 µM) | 8 µg/mL (≈ 10.6 µM) | 1 µg/mL (≈ 1.33 µM) | 16 µg/mL (≈ 21.2 µM) | 128 µg/mL (≈ 170 µM) | 128 µg/mL (≈ 170 µM)
8 | CC[C@H]1OC(=O)[C@H](C)[C@@H](O[C@H]2C[C@@](C)(OC)[C@@H](O)[C@H](C)O2)[C@H](C)[C@@H](O[C@@H]2O[C@H](C)C[C@H](N(C)C)[C@H]2O)[C@](C)(O)C[C@@H](C)CN(C)[C@H](C)[C@@H](O)[C@]1(C)O [AZITHROMYCIN] | 64 µg/mL (≈ 85.4 µM) | 0.25 µg/mL (≈ 0.334 µM) | 256 µg/mL (≈ 342 µM) | 0.25 µg/mL (≈ 0.334 µM) | 1 µg/mL (≈ 1.34 µM) | 256 µg/mL (≈ 342 µM) | 4 µg/mL (≈ 5.34 µM) | 0.03 µg/mL (≈ 0.0401 µM) | 256 µg/mL (≈ 342 µM) | 4 µg/mL (≈ 5.34 µM) | 32 µg/mL (≈ 42.7 µM)
9 | CC[C@H]1OC(=O)[C@H](C)[C@@H](O)[C@H](C)[C@@H](O[C@@H]2O[C@H](C)C[C@H](N(C)C)[C@H]2OC(=O)Nc2cccc(OC)c2)[C@](C)(O)C[C@@H](C)CN(C)[C@H](C)[C@H]2OC(=O)O[C@@]21C | 64 µg/mL (≈ 83.6 µM) | 32 µg/mL (≈ 41.8 µM) | 128 µg/mL (≈ 167 µM) | 64 µg/mL (≈ 83.6 µM) | 128 µg/mL (≈ 167 µM) | 128 µg/mL (≈ 167 µM) | 16 µg/mL (≈ 20.9 µM) | 2 µg/mL (≈ 2.61 µM) | 32 µg/mL (≈ 41.8 µM) | 128 µg/mL (≈ 167 µM) | 64 µg/mL (≈ 83.6 µM)
10 | CC[C@H]1OC(=O)[C@H](C)[C@@H](OC(=O)Nc2ccc(F)cc2)[C@H](C)[C@@H](O[C@@H]2O[C@H](C)C[C@H](N(C)C)[C@H]2O)[C@](C)(O)C[C@@H](C)CN(C)[C@H](C)[C@H]2OC(=O)O[C@@]21C | 128 µg/mL (≈ 170 µM) | 32 µg/mL (≈ 42.4 µM) | 64 µg/mL (≈ 84.9 µM) | 64 µg/mL (≈ 84.9 µM) | 16 µg/mL (≈ 21.2 µM) | 32 µg/mL (≈ 42.4 µM) | 2 µg/mL (≈ 2.65 µM) | 0.25 µg/mL (≈ 0.332 µM) | 8 µg/mL (≈ 10.6 µM) | 64 µg/mL (≈ 84.9 µM) | 128 µg/mL (≈ 170 µM)
11 | CC[C@H]1OC(=O)[C@H](C)[C@@H](OC(=O)Nc2cccc(Cl)c2)[C@H](C)[C@@H](O[C@@H]2O[C@H](C)C[C@H](N(C)C)[C@H]2O)[C@](C)(O)C[C@@H](C)CN(C)[C@H](C)[C@H]2OC(=O)O[C@@]21C | 128 µg/mL (≈ 166 µM) | 8 µg/mL (≈ 10.4 µM) | 32 µg/mL (≈ 41.5 µM) | 0.5 µg/mL (≈ 0.649 µM) | 16 µg/mL (≈ 20.8 µM) | 32 µg/mL (≈ 41.5 µM) | 1 µg/mL (≈ 1.3 µM) | 0.25 µg/mL (≈ 0.325 µM) | 4 µg/mL (≈ 5.19 µM) | 64 µg/mL (≈ 83.1 µM) | 128 µg/mL (≈ 166 µM)
12 | CCCCCCNC(=O)O[C@@H]1[C@@H](C)N(C)C[C@H](C)C[C@@](C)(O)[C@H](O[C@@H]2O[C@H](C)C[C@H](N(C)C)[C@H]2O)[C@@H](C)[C@H](OC(=O)Nc2ccccc2)[C@@H](C)C(=O)O[C@H](CC)[C@@]1(C)O | 64 µg/mL (≈ 76.5 µM) | 16 µg/mL (≈ 19.1 µM) |  |  | 4 µg/mL (≈ 4.78 µM) |  |  | 1 µg/mL (≈ 1.19 µM) |  |  | 64 µg/mL (≈ 76.5 µM)
13 | CC[C@H]1OC(=O)[C@H](C)[C@@H](OC(=O)N(C)c2ccccc2)[C@H](C)[C@@H](O[C@@H]2O[C@H](C)C[C@H](N(C)C)[C@H]2O)[C@](C)(O)C[C@@H](C)CN(C)[C@H](C)[C@H]2OC(=O)O[C@@]21C | 64 µg/mL (≈ 85.3 µM) | 4 µg/mL (≈ 5.33 µM) | 64 µg/mL (≈ 85.3 µM) | 8 µg/mL (≈ 10.7 µM) | 4 µg/mL (≈ 5.33 µM) | 64 µg/mL (≈ 85.3 µM) | 2 µg/mL (≈ 2.67 µM) | 0.125 µg/mL (≈ 0.167 µM) | 4 µg/mL (≈ 5.33 µM) | 64 µg/mL (≈ 85.3 µM) | 64 µg/mL (≈ 85.3 µM)
14 | CC[C@H]1OC(=O)[C@H](C)[C@@H](OC(=O)N(C)c2ccccc2)[C@H](C)[C@@H](O[C@@H]2O[C@H](C)C[C@H](N(C)C)[C@H]2OC(C)=O)[C@](C)(O)C[C@@H](C)CN(C)[C@H](C)[C@H]2OC(=O)O[C@@]21C |  |  |  | 128 µg/mL (≈ 162 µM) |  |  |  |  |  |  | 
